Screens deposited in PubChem by several laboratories.
Hits are enriched below; roughly 4% of the tested compounds scored in any of these assays.
TAAR1 antagonist = antagonists of human TAAR1; CHO RD-HGA16 TAAR1, Fluo-8 calcium fluorescence, antagonist; 360,000 compounds, 1.5% hits; inhibition, % at 3 µM;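 active = inhibition above a per-plate cutoff, the mean inhibition of test compounds on that plate plus 3 SD, cut at about 49% in these data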
Target sequence (Q96RJ0 whole entry, looked up): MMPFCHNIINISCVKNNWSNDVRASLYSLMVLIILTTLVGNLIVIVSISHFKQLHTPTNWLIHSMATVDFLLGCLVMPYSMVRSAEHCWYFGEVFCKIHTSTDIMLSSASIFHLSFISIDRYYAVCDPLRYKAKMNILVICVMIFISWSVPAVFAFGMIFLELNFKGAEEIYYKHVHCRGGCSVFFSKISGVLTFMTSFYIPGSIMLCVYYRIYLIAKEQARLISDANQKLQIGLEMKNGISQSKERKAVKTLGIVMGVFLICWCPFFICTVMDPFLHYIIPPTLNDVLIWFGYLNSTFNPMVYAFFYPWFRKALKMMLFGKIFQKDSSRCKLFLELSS
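Test system – hTAAR1-expressing CHO RD-HGA16 cells, Gα16-coupled · Reagent – β-PEA at EC80 concentration, post-compound challenge · Compound dosing – 3 µM, single point · Timing – 140 s kinetic read after compound, 140 s after agonist · Detection – Fluo-8 intracellular calcium dye fluorescence, real-time kinetic reads · Control set – DMSO and EC80 PEA controls · Repeats – n of 1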
GPR7 antagonist = antagonists of human GPR7 (neuropeptides B/W receptor 1). P48145. GPR7-expressing cells, fluorescence antagonist assay. inhibition, % at 4.4 µM. 290,000 compounds, 1.1% hits. AID 1861; in the data active = inhibition above about 16%, passing the limit was not always enough;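 note: cells stimulated with the agonist NPW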
Target sequence (P48145 whole entry, looked up): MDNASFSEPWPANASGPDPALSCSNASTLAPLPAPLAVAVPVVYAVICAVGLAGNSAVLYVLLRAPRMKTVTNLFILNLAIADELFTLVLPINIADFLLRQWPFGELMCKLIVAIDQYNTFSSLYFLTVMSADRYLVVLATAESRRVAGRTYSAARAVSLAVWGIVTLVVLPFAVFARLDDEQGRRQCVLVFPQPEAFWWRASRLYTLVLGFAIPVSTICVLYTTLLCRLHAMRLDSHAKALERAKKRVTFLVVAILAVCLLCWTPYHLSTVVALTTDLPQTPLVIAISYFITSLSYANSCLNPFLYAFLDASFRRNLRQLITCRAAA
DAGLB inhibitor = blocks human DAGLB lipase activity; HEK293T DAGLB membrane lysate, EnzChek fluorogenic substrate; inhibition, % at 5.17 µM; 340,000 compounds, 0.059% hits; Q8NCG7; in the data active = inhibition above about 34%
TAAR1 ag = human TAAR1 agonism | CHO RD-HGA16 TAAR1, Fluo-8 calcium fluorescence; vehicle wells 0%, saturating PEA agonist 100% | 360,000 compounds, 0.99% hits | activation, % at 3 µM;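 active = activation above the mean activation of all test compounds in the run plus 3 SD, cut at about 38% in these data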
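Repeats: no replicates (n 1) | Material: CHO-derived RD-HGA16 cells with stable Gα16 and human TAAR1 | Technique: Kinetic Fluo-8 calcium fluorescence | Schedule: 17-24 h seeding, 75 min 37 °C dye, 30 min RT | Evaluation: % activation from peak over basal fluorescence ratio, DMSO-to-PEA scaled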
MPTP block = inhibitors of mitochondrial permeability transition pore; isolated mouse mitochondria, Ca2+ swelling absorbance, 30 min; inhibition, % at 10 µM; 360,000 compounds, 1.4% hits;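 active = inhibition of 50% or more, scaled per plate between neutral and stimulator controls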
nonsel antag count = counter-screen for TAAR1 antagonists: nonselective antagonists | shares compounds with TAAR1 antagonist | counterscreen cell line, calcium fluorescence, antagonist mode | inhibition, % at 3 µM | 2,400 compounds, 77% hits; in the data active = inhibition above about 22%;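 note: CHO-Ga16 host cells stimulated with ATP at an EC80 level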
TAAR1 ant conf = confirmation of human TAAR1 antagonists. shares compounds with TAAR1 antagonist. TAAR1-expressing cells, fluorescence antagonist read-out. inhibition, % at 3 µM. 2,400 compounds, 40% hits; in the data active = inhibition above about 49%;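 note: CHO-Ga16 host cells challenged with agonist PEA near its EC80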
Ga16 nonsel ag = nonselective Ga16 agonist in TAAR1 antagonist counter-screen; shares compounds with TAAR1 antagonist; Ga16-expressing cells, calcium fluorescence, agonist counterscreen; activation, % at 3 µM; 2,400 compounds, 18% hits; AID 651953; in the data active = activation above about 12%
TAAR1 ag count = counter-screen for human TAAR1 antagonists: TAAR1 agonists; shares compounds with TAAR1 antagonist; hTAAR1 cell line, fluorescence activation, agonist mode; activation, % at 3 µM; 2,400 compounds, 2% hits; AID 651955; in the data active = activation above about 37%;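 note: CHO cells stably expressing TAAR1 with calcium dye readout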
Numbers stand for hits; - = inactive; . = not tested or not shown.

SMILES | TAAR1 antagonist | GPR7 antagonist | DAGLB inhibitor | TAAR1 ag | MPTP block | nonsel antag count | TAAR1 ant conf | Ga16 nonsel ag | TAAR1 ag count
CCN1C(=O)N/C(=C/c2ccc(C)o2)C1=O | - | - | - | - | - | . | . | . | .
COCC1CN(CCc2ccc(F)cc2)S(=O)(=O)c2c(F)cccc2O1 (centres undefined) | - | . | . | - | . | . | . | . | .
COc1ccccc1CN1CCc2c([nH]c3ccccc23)C1 | - | - | - | - | - | . | . | . | .
COc1ccc(NC(=O)[C@H](Cc2c[nH]c3ccccc23)NC(=O)[C@@H]2Cc3ccccc3CN2)cc1 | - | - | - | - | - | . | . | . | .
O=C1NC(=Nc2ccc(O)cc2)S/C1=C/c1ccco1 | - | - | - | - | - | . | . | . | .
C=CCCC1CN(Cc2ccc(OC)cc2)S(=O)(=O)c2c(NCc3cc(OC)c(OC)c(OC)c3)cccc2O1 (centres undefined) | - | . | . | - | . | . | . | . | .
OC[C@@H]1CN(Cc2ccc(F)cc2)C[C@H](n2cnc3c(N4CCN(c5ccccc5)CC4)ncnc32)O1 | 64.3 | . | . | - | - | 35.6 | 54.7 | 18.1 | -
COc1ccc(C)cc1NC(=O)CNc1ccccc1CN(C)C1CCCCC1 | - | - | - | - | - | . | . | . | .
CC(C)Cc1cc(C(=O)N2CCCC(CO)(Cc3ccc(F)cc3)C2)no1 (centres undefined) | - | - | - | - | - | . | . | . | .
Cc1ccc(CN2C(=O)N/C(=C\c3ccc(N4CCOCC4)cc3)C2=O)cc1 | - | - | - | - | - | . | . | . | .
CCO[C@@H]1OC(C(=O)N2CCN(Cc3ccccc3)CC2)=C[C@H](c2ccc(C(F)(F)F)cc2)[C@H]1CCCO | - | - | - | - | - | . | . | . | .
c1cc2cc(CNc3nc(NCC4CC4)nc4ccsc34)ccc2o1 | - | . | . | - | - | . | . | . | .
C(=C\c1nccc2c1[nH]c1ccccc12)/c1ccccc1 | - | - | - | - | - | . | . | . | .
CCC1CN(C(=O)N2CCC(C(=O)NCc3ccccc3OC)CC2)c2cc(C)ccc2O1 (centres undefined) | 54 | - | - | - | - | 29 | - | - | -
CN(C)c1ccc(Nc2nc(N)c([N+](=O)[O-])c(N3CCOCC3)n2)cc1 | 54 | - | - | - | - | 22 | - | - | -
O=C(Cc1ccccc1)Nc1cccc(S(=O)(=O)N2CCCCCC2)c1 | - | . | - | - | - | . | . | . | .
CC1(C)N=C(SCC(=O)Nc2ccc(Cl)cc2)C(c2ccc(Cl)cc2)=N1 | 68 | - | - | - | - | 27 | - | - | -
Cc1nc(NC(=O)c2ccccc2)sc1-c1cc(C(=O)N2CCOCC2)nn1Cc1ccccc1 | - | . | - | - | - | . | . | . | .
Cc1ccc(S(=O)(=O)N2CCCC(C(=O)Nc3ccc(NC(=O)c4ccccn4)cc3)C2)cc1 (centres undefined) | 55 | - | - | - | - | 32 | 53 | - | -
Nc1ncnc2c1nc(Sc1ccc(Cl)cc1)n2[C@@H]1O[C@@H]2COP(=O)(O)O[C@H]2[C@H]1O | - | . | - | - | - | . | . | . | .
Cc1cc(C(=O)Nc2cccc(NC(=O)c3ccco3)c2)ccc1[N+](=O)[O-] | 58 | - | - | - | - | - | - | - | -
CCN(CC)C(=O)c1ncn2c1C(=O)N[C@H](C)C2 | - | . | . | - | . | . | . | . | .
Cc1nc(-c2cccc(NC(=O)c3ccc(-n4nccc4C)cc3)c2)cs1 | 69 | . | - | - | - | 33 | - | - | -
Cc1ccc(C(C(=O)NCc2ccc(F)cc2)N(Cc2ccco2)C(=O)c2snc(C(N)=O)c2N)o1 (centres undefined) | 63 | - | - | - | - | 31 | 62 | - | -
N=C1/C(=C\c2ccc(-c3ccc(C(=O)O)cc3)o2)C(=O)N=C2SC=C(c3ccccc3)N12 | 53.7 | - | - | - | - | 45.0 | 62.5 | 16.0 | -
SMILES | TAAR1 antagonist | GPR7 antagonist | DAGLB inhibitor | TAAR1 ag | MPTP block | nonsel antag count | TAAR1 ant conf | Ga16 nonsel ag | TAAR1 ag count
COc1cc(F)ccc1-c1csc(C(C)(NC(C)=O)c2ccccc2)n1 (centres undefined) | - | . | . | - | - | . | . | . | .
O=C(Nc1ccccc1)c1cccc(N2C(=O)C3C4CC(C(Br)C4Br)C3C2=O)c1 (centres undefined) | 71.6 | - | - | - | - | 37.8 | 64.2 | 18.5 | -
Nc1nc2cc3c(cc2cc1C(=O)NCCc1c[nH]c2ccccc12)OCO3 | 52.2 | . | . | - | . | 44.8 | - | 12.8 | -
NC(=O)c1nsc(C(=O)N(Cc2ccco2)C(C(=O)NCc2ccc(F)cc2)c2ccc(O)cc2)c1N (centres undefined) | 78 | - | - | - | - | 37 | 56 | - | -
Cc1ccc(-n2c(C)cc(/C=N/NC(=O)c3ccncc3)c2C)cc1 | - | - | - | - | - | . | . | . | .
COc1cc(C(O)c2nc(-c3cccc(C(F)(F)F)c3)cs2)ccc1F (centres undefined) | - | . | . | - | - | . | . | . | .
CCCCNc1c(-c2cccc(-c3cc(C(C)=O)cs3)c2)nc2cc(C)ccn12 | 78 | . | - | - | - | 31 | 53 | - | -
COc1ccc(-c2cc(C(=O)Nc3ccccc3N3CCOCC3)c3ccccc3n2)cc1OC | 59.3 | - | - | - | - | 23.6 | - | - | -
O=C(Nc1ccc(Cl)c(S(=O)(=O)N2CCOCC2)c1)c1ccc(Cl)nc1 | 67 | . | - | - | - | 32 | 52 | 12 | -
COc1ccc(C(=O)Nc2cccc(NC(C)=O)c2)cc1OC | - | - | - | - | - | . | . | . | .
O=C(CSc1nnc(-c2ccc(Cl)cc2)n1-c1ccc(Cl)cc1)N/N=C/c1ccco1 | 78 | - | - | - | - | 27 | 54 | - | -
COc1cc2c(-c3ccccc3)c(C)oc2cc1/C=N/NC(N)=S | 103 | . | - | - | - | - | - | - | -
O=c1c2cc(Br)ccc2nc(-c2ccc(Cl)cc2)n1O | - | - | - | - | - | . | . | . | .
O=C(C[C@@H]1C/C=C/CC[C@@H](Cc2ccc(F)cc2)C(=O)O[C@@H](c2ccccc2)CNC1=O)NCCO | 66 | . | - | - | - | 26 | 49 | - | -
COC(=O)[C@H]1C[C@@H]1[C@H](NC(=O)[C@H]1C[C@@H]1[C@H](NC(=O)OCc1ccccc1)c1ccccc1)c1ccccc1 | 59 | - | - | - | - | 30 | - | - | -
O=C(CSc1nnc(Cc2cccs2)n1C1CCCCC1)N1CCCc2ccccc21 | 64 | - | - | - | - | 36 | 54 | - | -
CCC(=O)Nc1cccc(-c2nnc(-c3cccc(NC(=O)CC)c3)o2)c1 | 56 | - | - | - | - | 22 | - | - | -
Cc1ccc(NC(=O)C2(C)CCN2C(=O)Cc2ccc(C(C)C)cc2)cc1 (centres undefined) | - | . | . | - | - | . | . | . | .
COc1ccccc1CCNC(=O)C1CCC(=O)N(Cc2ccccc2OC)C1 (centres undefined) | - | - | - | - | - | . | . | . | .
CCN=C1NC(c2ccccc2C(F)(F)F)C(C(=O)OC)=C(C)N1Cc1ccc(C(F)(F)F)cc1 (centres undefined) | - | . | . | - | . | . | . | . | .
